Measured values taken from ChEMBL document CHEMBL4041527, “Disulfide Bond-Containing Ajoene Analogues As Novel Quorum Sensing Inhibitors of Pseudomonas aeruginosa” (J Med Chem, 2017).
Calls of active or inactive are those of the source. The rule behind the calls is not given here.

Experiments:
[1] = (§1) Inhibition of quorum sensing LasI synthase in Pseudomonas aeruginosa PAO1 harboring reporter plasmid lasB-gfp assessed as reduction in lasB expression measured every 15 mins for 12 hrs by GFP-fluorescence assay
Pseudomonas aeruginosa [2] = assay: Growth inhibition of Pseudomonas aeruginosa PAO1 harboring reporter plasmid lasB-gfp
[3] = target: T1, HTH-type quorum-sensing regulator RhlR (Pseudomonas aeruginosa (strain ATCC 15692 / PAO1 / 1C / PRS 101 / LMG12228)) (UniProt P54292); assay: Inhibition of quorum sensing regulator protein RhlR in wild-type Pseudomonas aeruginosa PAO1 assessed as reduction in rhamnolipid level at 10 uM after 24 hrs relative to control
T1 sequence (whole entry): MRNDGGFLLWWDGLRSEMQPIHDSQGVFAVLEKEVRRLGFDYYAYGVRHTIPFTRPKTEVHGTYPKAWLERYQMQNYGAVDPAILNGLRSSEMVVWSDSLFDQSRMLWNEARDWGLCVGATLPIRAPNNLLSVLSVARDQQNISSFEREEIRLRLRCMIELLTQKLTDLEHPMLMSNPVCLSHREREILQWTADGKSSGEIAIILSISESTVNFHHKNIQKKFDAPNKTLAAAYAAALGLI
Outline: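 PAO1 subculture diluted 100-fold into ABTGC (OD600 0.1) with 10 µM compound, ∆lasI∆rhlI as negative control. Grown 24 h at 37 °C, 200 rpm; final OD600 read. Supernatant extracted twice with diethyl ether and rhamnolipid quantified by a modified orcinol method. Student's t test, mean ± SD.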

[4] = target: T1, HTH-type quorum-sensing regulator RhlR (Pseudomonas aeruginosa (strain ATCC 15692 / PAO1 / 1C / PRS 101 / LMG12228)); assay: Inhibition of quorum sensing regulator protein RhlR in wild-type Pseudomonas aeruginosa PAO1 assessed as reduction in pyocyanin level at 10 uM after 48 hrs
Outline: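 PAO1 wild type, with ∆lasI∆rhlI as negative control, standardized to OD600 0.1 and diluted 100-fold into 25 mL King's medium with 10 µM compound. Grown 48 h at 37 °C, 200 rpm; final OD600 read. Pyocyanin extracted from supernatant with chloroform then 0.2 M HCl; absorbance read on the aqueous layer. Student's t test.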

RAW264.7 [5] = assay: Cytotoxicity against mouse RAW264.7 cells at 100 uM measured after 16 hrs by Alamar blue assay; assay type: cell-based; settings: raw264.7, 16 h
Outline: (§2)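 RAW264.7 macrophages in DMEM with 10% FBS, 1 × 10^5 per well, grown 16 h. Cells were washed with PBS and exposed to compound at 0, 0.01, 0.1, 1, 10 or 100 µM for 16 h at 37 °C, 5% CO2. Alamar Blue added, 3 h incubation, OD595 read. Triplicates, mean±s.d., compared with DMSO.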

[6] = system: Pseudomonas aeruginosa PAO1; assay: Inhibition of quorum sensing LasI synthase in wild-type Pseudomonas aeruginosa PAO1 assessed as reduction in elastase production at 10 uM incubated for 24 hrs measured every 10 mins for 3 hrs by BODIPY fluorophore-labelled DQ elastin conjugate based fluorescence assay
Outline: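 PAO1 wild type, with ∆lasI∆rhlI as negative control, diluted to OD600 0.01 in 5 mL ABTGC with 10 µM compound. Grown 24 h at 37 °C, 200 rpm. Cleared supernatant assayed with BODIPY FL-labelled DQ elastin; fluorescence (ex 490/em 520 nm) read every 10 min for 3 h. Student's t test, mean ± SD.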

[7] = system: Pseudomonas aeruginosa PAO1; assay: Inhibition of quorum sensing LasI synthase in Pseudomonas aeruginosa PAO1 harboring reporter plasmid lasB-gfp at 10 uM in presence of bovine serum albumin measured after 18 hrs by GFP-fluorescence assay
Outline: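 BSA dissolved in ABTGC at 100 mg/mL, then 2-fold serially diluted across rows; compound final 10 µM. PAO1-lasB-gfp, grown overnight in LB, added at OD600 0.02 in ABTGC. GFP/OD read after 18 h at 37 °C.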

Pseudomonas aeruginosa [8] = assay: Antibacterial activity against Pseudomonas aeruginosa in bacterial coated silicone implanted BALB/c mouse assessed as reduction in biofilm formation at 10 uM measured at 24 hrs post infection; assay type: functional
Outline: (§3)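 Female BALB/c mice, 8 weeks old. A 4 mm silicone tube was incubated 18 h at 37 °C in 0.9% NaCl with P. aeruginosa (OD600 0.1), then inserted into the peritoneal cavity under ketamine/xylazine. At 2 h post-infection, 200 µL of 10 µM compound (EtOH stock diluted in 20% hydroxypropyl-β-cyclodextrin/saline) was injected at the implant site; vehicle for controls. At 24 h, CFU/mL counted from sonicated implants and homogenized spleens on LB; Mann-Whitney U test.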

Pseudomonas aeruginosa [9] = assay: Antibacterial activity against Pseudomonas aeruginosa infected in BALB/c mouse assessed as reduction in bacterial dissemination in spleen at 10 uM measured at 24 hrs post infection; assay type: functional; outline: as §3
RAW264.7 [10] = assay: Cytotoxicity against mouse RAW264.7 cells at 0.01 to 10 uM measured after 16 hrs by Alamar blue assay; assay type: cell-based; settings: raw264.7, 16 h; outline: as §2
Pseudomonas aeruginosa [11] = assay: Effect on GFP fluorescence output signal in Pseudomonas aeruginosa PAO1 at 10 uM measured every 15 mins for 12 hrs; assay type: ADME
Outline: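 PAO1-gfp control strain, handled as the lasB-gfp reporter assay. Overnight LB culture diluted in ABTGC to OD600 0.02 and mixed with compound, final 10 µM, DMSO 0.1% final. Incubated at 37 °C; OD600 and GFP fluorescence (ex 485/em 535 nm) read every 15 min for at least 12 h, in triplicate.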

[12] = system: Pseudomonas aeruginosa PAO1; assay: Inhibition of quorum sensing LasI synthase in Pseudomonas aeruginosa PAO1 harboring reporter plasmid lasB-gfp assessed as reduction in lasB expression at 10 uM measured every 15 mins for 12 hrs by GFP-fluorescence assay
[13] = system: Pseudomonas aeruginosa PAO1; assay: as §1
[14] = target: T2, HTH-type quorum-sensing regulator RhlR (Pseudomonas aeruginosa (strain ATCC 15692 / PAO1 / 1C / PRS 101 / LMG12228), UniProt P54292); assay: Inhibition of quorum sensing regulator protein RhlR in Pseudomonas aeruginosa PAO1 harboring reporter plasmid rhlA-gfp assessed as reduction in rhlA expression measured every 15 mins for 12 hrs by GFP-fluorescence assay
T2 sequence (P54292 whole entry): T1 sequence (whole entry)

[15] = Inhibition of quorum sensing regulator protein pqsR in Pseudomonas aeruginosa PAO1 harboring reporter plasmid pqsA-gfp assessed as reduction in pqsA expression measured every 15 mins for 12 hrs by GFP-fluorescence assay

| Structure (SMILES) | IC50 [1] [µM] | growth inhibition (GI) (Pseudomonas aeruginosa [2]) | other results |
| --- | --- | --- | --- |
| C=CCSSc1nc2ccc(OCC)cc2s1 | 3.58 | Non-Toxic |  |
| Clc1ccc(SSc2nc3ccccc3s2)cc1 | 0.56 | Non-Toxic | inhibition [3]: 50%; inhibition [4]: Active; Activity (RAW264.7 [5]): Toxic; inhibition [6]: Active; inhibition [7]: Active; Activity (Pseudomonas aeruginosa [8]): Active; Activity (Pseudomonas aeruginosa [9]): Active; Activity (RAW264.7 [10]): Non-Toxic; Activity (Pseudomonas aeruginosa [11]): Non-Toxic |
| C=CCSSc1nc2ccc(C)cc2s1 | 1.12 | Non-Toxic |  |
| C=CCSSc1ccccc1C(=O)OC |  | Non-Toxic | inhibition [12]: inactive |
| FC(F)(F)c1ccc2nc(SSc3ccc(Cl)cc3)sc2c1 | 0.58 | Non-Toxic |  |
| COc1ccc(SSc2nc3ccccc3s2)cc1 | 1.66 | Non-Toxic |  |
| C=CCSSCc1ccccc1 | 20.9 | Non-Toxic |  |
| C=CCSc1nc2ccccc2s1 |  | Non-Toxic | inhibition [13]: inactive |
| O=C(NS(=O)(=O)c1ccccc1)c1ccccc1 | 36.2 |  | inhibition [13]: Dose-dependent effect |
| CCCSc1nc2ccccc2s1 |  | Non-Toxic | inhibition [13]: inactive |
| C=CCSSc1nnnn1-c1ccccc1 |  | Non-Toxic | inhibition [12]: inactive |
| Clc1ccc(SSc2nc3ccc(Cl)cc3s2)cc1 | 3.25 | Non-Toxic |  |
| C=CCSS/C=C/C[S+]([O-])CC=C (configuration not stated) [AJOENE] | 15 | Non-Toxic | IC50 [14]: 50 µM |
| C=CCSSc1nc2ccc(Cl)cc2o1 | 4.08 | Non-Toxic |  |
| C[S+]([O-])CCCN=C=S (configuration not stated) | 31 | Non-Toxic |  |
| FC(F)(F)c1ccc2nc(SSc3nc4ccc(C(F)(F)F)cc4s3)sc2c1 | 12.1 | Non-Toxic |  |

| Structure (SMILES) | IC50 [1] [µM] | growth inhibition (GI) (Pseudomonas aeruginosa [2]) | other results |
| --- | --- | --- | --- |
| C=CCCSc1nc2ccccc2s1 |  | Non-Toxic | inhibition [13]: inactive |
| C=CCSSc1nc2ccccc2s1 | 0.98 | Non-Toxic | inhibition [13]: Dose-dependent effect; inhibition [3]: 50%; IC50 [15]: 0.33 µM; IC50 [14]: 2.03 µM; inhibition [4]: Active; Activity (RAW264.7 [5]): Toxic; inhibition [6]: Active; inhibition [7]: Active; Activity (Pseudomonas aeruginosa [8]): Active; Activity (Pseudomonas aeruginosa [9]): Active; Activity (RAW264.7 [10]): Non-Toxic; Activity (Pseudomonas aeruginosa [11]): Non-Toxic |
| c1ccc(SSc2nc3ccccc3s2)cc1 | 1.34 | Non-Toxic |  |
| CCOc1ccc2nc(SSc3ccc(Cl)cc3)sc2c1 | 0.72 | Non-Toxic |  |
| CCCSSc1nc2ccccc2s1 | 2.2 | Non-Toxic |  |
| Cc1ccc2nc(SSc3ccc(Cl)cc3)sc2c1 | 0.68 | Non-Toxic |  |
| CCOc1ccc2nc(SSc3nc4ccc(OCC)cc4s3)sc2c1 | 45.4 | Non-Toxic |  |
| C=CCSSc1nc2ccc(C(F)(F)F)cc2s1 | 1.35 | Non-Toxic |  |
| CCOC(=S)SCC#N | 2.14 |  | inhibition [13]: Dose-dependent effect |
| C=CCSSc1nnc(N)s1 | 2.28 | Non-Toxic | inhibition [13]: Dose-dependent effect |
| C=CCSSc1nc2ccc(Cl)cc2s1 | 0.78 | Non-Toxic |  |
| C=CCSSc1nc2cc(OC)ccc2o1 | 3.45 | Non-Toxic |  |
| c1ccc2sc(SSC3CCCCC3)nc2c1 | 6 | Non-Toxic |  |
| c1ccc2sc(SSc3nc4ccccc4s3)nc2c1 [BENZOTHIAZYL DISULFIDE] | 14.5 | Non-Toxic |  |
| Cc1ccc2nc(SSc3nc4ccc(C)cc4s3)sc2c1 | 16.9 | Non-Toxic |  |
| Clc1ccc(Sc2nc3ccccc3s2)cc1 |  | Non-Toxic | inhibition [13]: inactive |
